Data taken from ChEMBL document CHEMBL1154740, “Efficient microwave combinatorial synthesis of novel indolic arylpiperazine derivatives as serotoninergic ligands” (Eur J Med Chem, 2010).

How the values were obtained:
[1] = biological target: D(2) dopamine receptor (Rattus norvegicus, UniProt P61169); experiment: Displacement of [3H]spiperone from dopamine D2 in rat striatum by liquid scintillation counting
Procedure, shortened: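 Striatal membranes (3 mg fresh tissue) in Tris–HCl with NaCl, KCl, CaCl2, MgCl2, ascorbic acid and pargyline, pH 7.1 at 37 °C. Incubated with [3H]spiperone at 0.4 nM final for 15 min at 37 °C, then filtered on GF/B. Nonspecific binding defined with (+)-butaclamol. IC50 converted to Ki by Cheng–Prusoff.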

[2] = biological target: T1, Adrenergic receptor alpha-1 (Rattus norvegicus, UniProt P15823+P23944+P43140); experiment: Displacement of [3H]prozosine from alpha1 adrenergic receptor in rat brain cortex by liquid scintillation counting; format: tissue-based
T1 sequence (P15823 whole entry): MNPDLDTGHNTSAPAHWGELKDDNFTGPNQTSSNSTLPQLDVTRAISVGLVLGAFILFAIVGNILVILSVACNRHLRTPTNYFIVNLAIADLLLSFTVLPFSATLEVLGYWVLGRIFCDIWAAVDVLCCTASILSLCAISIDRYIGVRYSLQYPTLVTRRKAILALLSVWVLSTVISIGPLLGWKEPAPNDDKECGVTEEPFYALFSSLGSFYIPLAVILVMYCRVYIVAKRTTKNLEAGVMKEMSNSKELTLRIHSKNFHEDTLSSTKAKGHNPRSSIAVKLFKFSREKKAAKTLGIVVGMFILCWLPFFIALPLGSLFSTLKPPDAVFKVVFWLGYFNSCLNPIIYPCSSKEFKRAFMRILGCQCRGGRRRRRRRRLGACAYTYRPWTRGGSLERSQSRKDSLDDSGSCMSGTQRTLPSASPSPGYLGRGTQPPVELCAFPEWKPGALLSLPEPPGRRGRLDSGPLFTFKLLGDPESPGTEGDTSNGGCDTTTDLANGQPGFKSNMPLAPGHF
T1 sequence (P23944 whole entry): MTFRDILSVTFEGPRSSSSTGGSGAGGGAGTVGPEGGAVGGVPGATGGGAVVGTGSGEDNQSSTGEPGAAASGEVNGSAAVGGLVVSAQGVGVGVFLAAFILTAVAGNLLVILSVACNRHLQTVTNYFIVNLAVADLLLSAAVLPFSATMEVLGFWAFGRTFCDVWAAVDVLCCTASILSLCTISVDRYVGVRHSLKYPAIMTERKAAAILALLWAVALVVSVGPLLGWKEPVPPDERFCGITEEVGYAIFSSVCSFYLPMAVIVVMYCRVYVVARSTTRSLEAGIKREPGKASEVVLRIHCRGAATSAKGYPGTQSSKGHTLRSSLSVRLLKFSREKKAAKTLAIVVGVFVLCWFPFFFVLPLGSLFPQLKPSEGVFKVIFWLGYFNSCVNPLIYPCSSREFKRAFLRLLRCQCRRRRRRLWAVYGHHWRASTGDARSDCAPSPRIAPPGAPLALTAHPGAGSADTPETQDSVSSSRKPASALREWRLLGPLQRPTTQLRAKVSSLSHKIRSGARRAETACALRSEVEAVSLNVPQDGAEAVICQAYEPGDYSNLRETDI
T1 sequence (P43140 whole entry): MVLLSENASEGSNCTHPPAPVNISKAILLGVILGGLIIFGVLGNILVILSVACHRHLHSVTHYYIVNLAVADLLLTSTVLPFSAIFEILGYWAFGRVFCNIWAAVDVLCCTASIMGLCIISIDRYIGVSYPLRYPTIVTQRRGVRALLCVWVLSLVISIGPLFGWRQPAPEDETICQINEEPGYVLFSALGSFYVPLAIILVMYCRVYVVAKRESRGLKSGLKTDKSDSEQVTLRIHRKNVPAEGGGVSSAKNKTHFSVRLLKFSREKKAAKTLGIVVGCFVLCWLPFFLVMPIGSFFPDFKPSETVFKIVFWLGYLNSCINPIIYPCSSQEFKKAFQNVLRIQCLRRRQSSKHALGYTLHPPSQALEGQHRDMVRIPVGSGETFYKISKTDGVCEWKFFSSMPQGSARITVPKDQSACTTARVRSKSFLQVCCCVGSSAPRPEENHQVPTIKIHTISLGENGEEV
Procedure, shortened: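 Brain cortex membranes (10 mg fresh tissue) in 50 mM Tris–HCl pH 7.4 at 25 °C. [3H]prazosin at 0.4 nM final, incubated 30 min at 25 °C, GF/B filtration. Nonspecific binding with […]. Ki from IC50 via Cheng–Prusoff.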

[3] = biological target: T2, 5-hydroxytryptamine receptor 2C (Rattus norvegicus, UniProt P08909); experiment: Displacement of [3H]mesulergine from 5HT2C in Sprague-Dawley rat brain cortex by liquid scintillation counting
T2 sequence (P08909 whole entry): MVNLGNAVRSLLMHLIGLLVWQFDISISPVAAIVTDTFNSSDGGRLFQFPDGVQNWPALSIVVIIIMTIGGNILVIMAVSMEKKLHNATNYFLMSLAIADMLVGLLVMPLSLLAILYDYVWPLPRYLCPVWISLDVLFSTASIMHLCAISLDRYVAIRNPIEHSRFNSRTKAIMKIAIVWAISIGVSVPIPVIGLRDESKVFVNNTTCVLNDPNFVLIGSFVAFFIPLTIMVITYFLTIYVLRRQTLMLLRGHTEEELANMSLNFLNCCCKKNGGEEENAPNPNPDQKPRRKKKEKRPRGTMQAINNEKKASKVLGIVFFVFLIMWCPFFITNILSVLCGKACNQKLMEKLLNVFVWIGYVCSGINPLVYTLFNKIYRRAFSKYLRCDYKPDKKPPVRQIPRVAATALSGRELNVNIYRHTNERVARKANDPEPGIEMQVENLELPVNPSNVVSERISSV
Procedure, shortened: (§1)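 Frontal cortex of male Sprague–Dawley rats (180–220 g), in 50 mM Tris-HCl, 0.5 mM EDTA, 10 mM MgCl2, pH 7.4, plus 0.1% ascorbate and pargyline. Triplicate 2.0 mL assays: 5-HT2A with 5 mg tissue and 0.4 nM [3H]ketanserin; 5-HT2C with 10 mg tissue and 1 nM [3H]mesulergine. 15 min at 37 °C, PEI-soaked filters. IC50 from six concentrations converted to Ki (Cheng–Prusoff).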

[4] = biological target: T3, 5-hydroxytryptamine receptor 1A (Rattus norvegicus, UniProt P19327); experiment: Displacement of [3H]8OH-DPAT from 5HT1A in Sprague-Dawley rat brain cortex by liquid scintillation counting
T3 sequence (P19327 whole entry): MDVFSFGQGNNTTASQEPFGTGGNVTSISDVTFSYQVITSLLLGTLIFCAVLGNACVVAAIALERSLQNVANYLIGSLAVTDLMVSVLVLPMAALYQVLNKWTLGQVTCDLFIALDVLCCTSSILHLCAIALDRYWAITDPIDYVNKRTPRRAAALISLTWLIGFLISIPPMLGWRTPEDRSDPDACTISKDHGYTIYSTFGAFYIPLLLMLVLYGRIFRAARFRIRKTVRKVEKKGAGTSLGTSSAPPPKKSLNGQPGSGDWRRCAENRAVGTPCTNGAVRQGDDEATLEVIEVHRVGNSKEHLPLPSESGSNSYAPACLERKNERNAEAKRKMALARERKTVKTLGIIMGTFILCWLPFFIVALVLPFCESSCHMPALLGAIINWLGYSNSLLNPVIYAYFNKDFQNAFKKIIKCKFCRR
Procedure, shortened: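 Male Sprague–Dawley rat (180–220 g) cerebral cortex membranes, washed and preincubated 10 min at 37 °C, in Tris–HCl pH 7.7 with pargyline, 4 mM CaCl2, 0.1% ascorbate. [3H]-8-OH-DPAT at 0.1 nM final, 30 min at 37 °C, GF/B filtration. Nonspecific binding defined with 5-HT. Six concentrations in triplicate; IC50 converted to Ki by Cheng–Prusoff using Scatchard KD.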

[5] = biological target: 5-hydroxytryptamine receptor 2A (Rattus norvegicus, UniProt P14842); experiment: Displacement of [3H]ketanserin from 5HT2A in Sprague-Dawley rat brain cortex by liquid scintillation counting; procedure, shortened: as §1
Sequence of 5-hydroxytryptamine receptor 2A (P14842 whole entry): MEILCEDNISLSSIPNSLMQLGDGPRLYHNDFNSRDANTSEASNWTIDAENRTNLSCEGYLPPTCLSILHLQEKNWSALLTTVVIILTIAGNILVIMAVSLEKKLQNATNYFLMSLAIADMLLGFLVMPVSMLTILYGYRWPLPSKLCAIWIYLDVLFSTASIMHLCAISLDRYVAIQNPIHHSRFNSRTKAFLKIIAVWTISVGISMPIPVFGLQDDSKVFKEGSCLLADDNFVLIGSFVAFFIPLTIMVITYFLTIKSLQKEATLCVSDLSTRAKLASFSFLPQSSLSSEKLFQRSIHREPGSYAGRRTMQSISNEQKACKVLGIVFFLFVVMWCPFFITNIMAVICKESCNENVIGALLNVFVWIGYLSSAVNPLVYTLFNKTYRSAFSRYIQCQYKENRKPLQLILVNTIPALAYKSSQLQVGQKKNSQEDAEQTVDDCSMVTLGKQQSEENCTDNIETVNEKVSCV

[6] = biological target: D(1A) dopamine receptor (Rattus norvegicus, UniProt P18901); experiment: Displacement of [3H]SCH23390 from dopamine D1 in rat striatum by liquid scintillation counting
Sequence of D(1A) dopamine receptor (P18901 whole entry): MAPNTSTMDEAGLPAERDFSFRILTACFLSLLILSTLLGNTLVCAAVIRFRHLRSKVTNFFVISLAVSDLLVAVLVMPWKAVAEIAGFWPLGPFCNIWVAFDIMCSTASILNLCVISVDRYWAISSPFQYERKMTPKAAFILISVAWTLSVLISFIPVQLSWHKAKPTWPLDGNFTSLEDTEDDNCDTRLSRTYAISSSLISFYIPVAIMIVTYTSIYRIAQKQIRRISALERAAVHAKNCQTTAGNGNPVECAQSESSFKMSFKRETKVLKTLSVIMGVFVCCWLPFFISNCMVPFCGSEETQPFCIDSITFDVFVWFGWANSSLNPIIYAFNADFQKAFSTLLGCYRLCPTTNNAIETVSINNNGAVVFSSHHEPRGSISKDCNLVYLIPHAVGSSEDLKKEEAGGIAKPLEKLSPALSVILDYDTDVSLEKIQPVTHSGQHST
Procedure, shortened: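 Rat corpora striata membranes in 50 mM Tris–HCl with 120 mM NaCl, 5 mM KCl, 2 mM CaCl2, 1 mM MgCl2, 0.1% ascorbic acid, pargyline, pH 7.1 at 37 °C; 3 mg fresh tissue per tube. [3H]SCH-23390 at 0.4 nM final, 15 min at 37 °C, GF/B filtration. Nonspecific binding defined with piflutixol. Ki from IC50 via Cheng–Prusoff.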

[7] = biological target: T4, Adrenergic receptor alpha-2 (Rattus norvegicus, UniProt P22086+P19328+P22909); experiment: Displacement of [3H]yohimbine from alpha2 adrenergic receptor in rat brain cortex by liquid scintillation counting; format: tissue-based
T4 sequence (P22086 whole entry): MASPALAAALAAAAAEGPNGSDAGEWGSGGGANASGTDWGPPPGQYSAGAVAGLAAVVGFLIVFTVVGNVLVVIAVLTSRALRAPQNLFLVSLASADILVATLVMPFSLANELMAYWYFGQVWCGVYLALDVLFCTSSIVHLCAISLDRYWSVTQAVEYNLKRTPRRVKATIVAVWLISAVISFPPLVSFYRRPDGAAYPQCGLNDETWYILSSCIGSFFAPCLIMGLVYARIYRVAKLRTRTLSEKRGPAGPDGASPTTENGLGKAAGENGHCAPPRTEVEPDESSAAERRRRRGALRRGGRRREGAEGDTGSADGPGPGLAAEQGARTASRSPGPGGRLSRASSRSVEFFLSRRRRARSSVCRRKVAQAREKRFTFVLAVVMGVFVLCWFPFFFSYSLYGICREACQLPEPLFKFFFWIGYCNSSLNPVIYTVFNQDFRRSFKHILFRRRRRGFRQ
T4 sequence (P19328 whole entry): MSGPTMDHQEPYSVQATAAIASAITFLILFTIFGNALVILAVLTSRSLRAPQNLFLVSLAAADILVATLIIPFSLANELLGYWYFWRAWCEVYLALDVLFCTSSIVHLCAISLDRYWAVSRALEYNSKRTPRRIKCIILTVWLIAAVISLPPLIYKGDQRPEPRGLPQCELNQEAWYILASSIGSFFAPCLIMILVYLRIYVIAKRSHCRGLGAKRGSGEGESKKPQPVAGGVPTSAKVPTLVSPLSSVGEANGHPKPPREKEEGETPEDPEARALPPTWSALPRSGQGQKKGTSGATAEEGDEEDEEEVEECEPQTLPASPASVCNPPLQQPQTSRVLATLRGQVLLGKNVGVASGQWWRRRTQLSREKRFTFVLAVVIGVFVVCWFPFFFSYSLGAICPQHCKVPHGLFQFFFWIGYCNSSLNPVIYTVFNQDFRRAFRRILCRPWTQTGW
T4 sequence (P22909 whole entry): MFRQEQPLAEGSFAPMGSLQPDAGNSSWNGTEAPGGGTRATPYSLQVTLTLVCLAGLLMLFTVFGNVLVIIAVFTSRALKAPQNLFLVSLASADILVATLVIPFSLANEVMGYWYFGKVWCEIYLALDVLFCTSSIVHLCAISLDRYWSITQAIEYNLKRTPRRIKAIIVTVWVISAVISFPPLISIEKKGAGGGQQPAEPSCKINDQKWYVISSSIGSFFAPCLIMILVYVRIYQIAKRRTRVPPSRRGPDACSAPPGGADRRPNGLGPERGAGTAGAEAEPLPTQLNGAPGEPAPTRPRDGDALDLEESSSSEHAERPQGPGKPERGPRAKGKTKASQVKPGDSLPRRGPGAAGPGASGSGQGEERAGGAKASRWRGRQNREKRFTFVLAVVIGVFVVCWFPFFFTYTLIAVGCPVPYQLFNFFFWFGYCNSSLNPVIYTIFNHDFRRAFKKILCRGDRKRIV
Procedure, shortened: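 Cortical membranes prepared in 5 mM Tris–HCl/5 mM EDTA pH 7.3, washed three times; 10 mg fresh tissue per tube. [3H]yohimbine at 1 nM final, 30 min at 25 °C, GF/B filtration, washed with Tris–HCl/EDTA pH 7.5. Nonspecific binding defined with […]. IC50 converted to Ki by Cheng–Prusoff.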

Sequence of D(2) dopamine receptor (P61169 whole entry): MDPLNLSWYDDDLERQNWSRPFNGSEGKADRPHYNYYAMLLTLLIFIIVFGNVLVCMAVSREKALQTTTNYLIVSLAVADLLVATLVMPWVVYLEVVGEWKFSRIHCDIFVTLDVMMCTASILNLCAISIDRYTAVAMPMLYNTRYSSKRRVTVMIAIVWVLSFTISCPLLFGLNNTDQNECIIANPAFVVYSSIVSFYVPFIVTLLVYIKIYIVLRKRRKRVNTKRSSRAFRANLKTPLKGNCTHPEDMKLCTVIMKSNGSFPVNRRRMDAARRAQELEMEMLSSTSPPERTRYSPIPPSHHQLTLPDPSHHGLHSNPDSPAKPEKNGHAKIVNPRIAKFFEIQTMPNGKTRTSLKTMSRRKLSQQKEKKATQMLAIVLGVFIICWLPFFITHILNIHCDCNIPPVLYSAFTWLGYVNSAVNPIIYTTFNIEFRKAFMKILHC

| Structure (SMILES) | Ki ([3]; read-out: Ki) [nM] | Ki ([4]; read-out: Ki) [nM] | Ki ([5]; read-out: Ki) [nM] | further results |
| --- | --- | --- | --- | --- |
| CCOC(=O)c1cc2cc(OCCCN3CCN(c4ccc(OC)cc4)CC3)ccc2[nH]1 | 50.4 | 10000 | 10000 | Ki [1]: Not Active; Ki [2]: 514 nM; Ki [6]: Not Active; Ki [7]: 6480 nM |
| CCOC(=O)c1cc2cc(OCCCN3CCN(c4ccccn4)CC3)ccc2[nH]1 | 104 |  | 344 | Ki [4]: Not Active |
| CCOC(=O)c1cc2cc(OCCCN3CCN(c4ccccc4Cl)CC3)ccc2[nH]1 | 39.7 | 10000 | 537 |  |
| CCOC(=O)c1cc2cc(OCCCN3CCN(c4ccc(Cl)c(Cl)c4)CC3)ccc2[nH]1 | 10000 | 10000 |  | Ki [5]: Not Active |
| CCOC(=O)c1cc2cc(OCCCN3CCN(c4ccccc4C#N)CC3)ccc2[nH]1 |  |  |  | Ki [3]: Not Active; Ki [5]: Not Active |
| CCOC(=O)c1cc2cc(OCCCN3CCN(c4cccc(C(F)(F)F)c4)CC3)ccc2[nH]1 |  | 35.8 | 3610 | Ki [3]: Not Active |
| CCOC(=O)c1cc2cc(OCCCN3CCN(c4ccccc4C)CC3)ccc2[nH]1 |  |  |  | Ki [3]: Not Active; Ki [5]: Not Active |
| CCOC(=O)c1cc2cc(OCCCN3CCN(Cc4ccc5c(c4)OCO5)CC3)ccc2[nH]1 | 43.6 | 10000 | 26.1 | Ki [1]: Not Active; Ki [2]: 338 nM; Ki ([6]; read-out: Ki): 10000 nM; Ki [7]: 231 nM |
| CCOC(=O)c1cc2cc(OCCCN3CCN(c4ccc([N+](=O)[O-])cc4)CC3)ccc2[nH]1 | 247 |  | 10000 | Ki [4]: Not Active |
| CCOC(=O)c1cc2cc(OCCCN3CCN(c4cccc(Cl)c4)CC3)ccc2[nH]1 | 1.28 | 39 |  | Ki [1]: Not Active; Ki [2]: 32.9 nM; Ki ([6]; read-out: Ki): 1070 nM; Ki [7]: 1350 nM |
| CCOC(=O)c1cc2cc(OCCCN3CCN(C(=O)c4ccco4)CC3)ccc2[nH]1 | 309 |  | 452 | Ki [4]: Not Active |
| CCOC(=O)c1cc2cc(OCCCN3CCN(c4ccc(Cl)cc4)CC3)ccc2[nH]1 | 45.1 | 14 |  |  |
